pIC50, pKd: −log10 of the molar value. Activity calls are given as the source filed them. The rule behind the calls is not given here.
How the values were obtained:
PANC-1 [1] = test: Downregulation of KRAS mRNA expression in human PANC1 cells at 1.6 uM after 6 to 24 hrs by qRT-PCR method relative to control; format: functional
Method in brief: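 Panc-1 cells were seeded at 18 × 10^3/well and treated the next day. Total RNA was extracted 6 and 24 h later. cDNA was made with oligo-dT plus random hexamers and M-MLV reverse transcriptase (1 h, 37 °C). Multiplex probe qPCR measured KRAS against HPRT and β2-microglobulin (50 cycles: 10 s 95 °C, 60 s 58 °C).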

[2] = Drug uptake in cytoplasm of human PANC1 at 3 uM after 4 hrs by Syto-14 fluorescent dye-based confocal microscopic method; format: ADME
PANC-1 [3] = test: Induction of apoptosis in human PANC1 cells assessed as activation of caspase-3/7 at 0.8 to 1.6 uM; format: functional, cell-based
Method in brief: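 Caspase-3/7 activity in treated Panc-1 cells was read with a homogeneous fluorogenic caspase-3/7 kit per the manufacturer.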

PANC-1 [4] = test: Induction of apoptosis in human PANC1 cells at 1.6 uM after 72 hrs by annexin V/propidium iodide staining-based flow cytometric method (reference value: 1.2%); format: functional
Method in brief: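 Panc-1 cells were exposed to 1.6 μM compound for 72 h, stained with FITC-annexin V and propidium iodide, and apoptotic cells counted by flow cytometry.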

[5] = Binding affinity to human KRAS utr-z G-quadruplex RNA by fluorescence titration method
Method in brief: (§1)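 KD was obtained from fluorescence titrations of ligand with G4 RNA in 50 mM Tris-HCl, pH 7.4, 100 mM KCl.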

Homo sapiens [6] = species: Homo sapiens; test: Stabilization of human KRAS 5'-UTR G-quadruplex RNA transfected in human PANC1 cells assessed as inhibition of translation at 0.3 to 1.6 uM preincubated for 6 hrs followed by transfection measured after 48 hrs by dual-glo luciferase reporter gene assay; format: cell-based
Method in brief: (§2)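 Panc-1 cells (20 × 10^3) were treated the next day for 6 h. They were then transfected with jet-PEI using 10 ng Renilla reporter under the KRAS promoter including the 5′-UTR, plus 200 ng Firefly plasmid under a G4-mutated HRAS promoter. Dual-Glo luminescence was read 48 h later. Renilla/Firefly is given as T/C × 100 against untreated cells.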

[7] = Binding affinity to human KRAS utr-4 G-quadruplex RNA by fluorescence titration method
[8] = Selectivity ratio of Kd for WC RNA hairpin (unknown origin) to Kd for human KRAS utr-z G-quadruplex RNA
[9] = Selectivity ratio of Kd for WC RNA hairpin (unknown origin) to Kd for human KRAS utr-4 G-quadruplex RNA
[10] = Binding affinity to human KRAS promoter G-quadruplex DNA by fluorescence titration method
PANC-1 [11] = test: Inhibition of metabolic activity in human PANC1 cells after 72 hrs by resazurin assay; format: functional, cell-based; conditions: PANC-1, 72 h
Method in brief: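 Panc-1 cells were seeded at 10 × 10^3/well, treated after 1 day, incubated 72 h, then assayed with resazurin for metabolic activity. IC50 was reported.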

Homo sapiens [12] = species: Homo sapiens; test: Stabilization of human KRAS utr-z G-quadruplex RNA assessed as change in melting temperature at 1 to 4 ligand to RNA ratio after 1 hr by UV-visible spectrophotometer
Method in brief: (§3)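 UV-melting curves of the G4 RNA were recorded at 260 and 296 nm in a 0.5 cm cuvette, in 50 mM Tris-HCl pH 7.4, 100 mM KCl. Ligand was tested at ligand/G4 ratio r = 1, 2 and 4. ΔTM is the TM increase over RNA alone.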

Homo sapiens [13] = species: Homo sapiens; test: Stabilization of human KRAS 5'-UTR G-quadruplex RNA in human PANC1 cells assessed as inhibition of translation by measuring levels of KRAS protein at 1.6 uM after 48 hrs by Western blot method relative to control; format: cell-based; design: scale not given: the % may be the effect or the level left
Method in brief: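 Panc-1 lysates (15 μg protein) were run on 12% SDS-PAGE and transferred to nitrocellulose. Membranes were blocked with 5% BSA in PBS-0.05% Tween and probed overnight at 4 °C with rabbit polyclonal anti-KRAS (1:250) and mouse anti-actin. HRP-conjugated secondaries were applied for 1 h, with chemiluminescent detection.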

Homo sapiens [14] = species: Homo sapiens; test: Stabilization of human KRAS utr-c G-quadruplex RNA assessed as change in melting temperature at 1 to 4 ligand to RNA ratio after 1 hr by UV-visible spectrophotometer; method in brief: as §3
[15] = Binding affinity to human KRAS utr-1 G-quadruplex RNA by fluorescence titration method; method in brief: as §1
[16] = Selectivity ratio of Kd for WC RNA hairpin (unknown origin) to Kd for human KRAS utr-1 G-quadruplex RNA
[17] = Binding affinity to WC RNA hairpin (unknown origin) by fluorescence titration method
Homo sapiens [18] = species: Homo sapiens; test: Stabilization of human KRAS utr-1 G-quadruplex RNA assessed as change in melting temperature at 1 to 4 ligand to RNA ratio after 1 hr by UV-visible spectrophotometer; method in brief: as §3
[19] = Drug uptake in human PANC1 cells at 3 uM after 4 hrs by flow cytometric method; format: ADME, cell-based; conditions: panc-1, 4 h
Method in brief: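 Panc-1 cells were seeded at 5 × 10^4/well and exposed the next day to 3 μM compound for 4 h. Cells were trypsinized, resuspended in PBS and analysed at once by flow cytometry (488 nm excitation, FL3 680 nm, log scale), at least 10^4 cells per sample, gated on FSC/SSC.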

Homo sapiens [20] = species: Homo sapiens; test: Stabilization of human KRAS 5'-UTR G-quadruplex RNA transfected in human PANC1 cells assessed as inhibition of translation at 0.07 to 0.33 uM preincubated for 6 hrs followed by transfection measured after 48 hrs by dual-glo luciferase reporter gene assay; format: cell-based; method in brief: as §2
PANC-1 [21] = test: Inhibition of colony formation in human PANC1 cells at 0.25 to 0.5 uM after 18 days by methylene blue assay relative to control; format: functional
Method in brief: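 Panc-1 cells were plated in 60 mm dishes with compound. After 18 days they were fixed and stained 10 min with 2.5% methylene blue in 50% ethanol. Colonies of more than 50 cells were counted.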

Cytomegalovirus = test: Stabilization of CMV promoter lacking KRAS 5'-UTR G-quadruplex RNA transfected in human PANC1 cells assessed as inhibition of translation at 0.15 to 0.6 uM preincubated for 6 hrs followed by transfection measured after 48 hrs by dual-glo luciferase reporter gene assay; format: cell-based
Method in brief: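 Renilla reporter pRL-CMV lacks the KRAS 5′-UTR. Panc-1 cells were pretreated 6 h, then cotransfected (10 ng) with 200 ng Firefly plasmid under a G4-mutated HRAS promoter. Dual-Glo was read after 48 h, expressed as Renilla/Firefly T/C × 100 versus untreated cells.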

Homo sapiens [22] = species: Homo sapiens; test: Stabilization of human KRAS utr-1 G-quadruplex RNA assessed as change in melting temperature at 4 ligand to RNA ratio after 1 hr in presence of 5 or 10 fold excess 21 mer RNA duplex by UV-visible spectrophotometer
Method in brief: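 The utr-1 G4 RNA was UV-melted with ligand at ligand/G4 ratio r = 4, with a 5- or 10-fold excess of 21-mer RNA duplex added to test quadruplex-over-duplex competition.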

Homo sapiens [23] = species: Homo sapiens; test: Stabilization of human KRAS 5'-UTR G-quadruplex RNA at 3'-end of CMV promoter transfected in human PANC1 cells assessed as inhibition of translation preincubated for 6 hrs followed by transfection measured after 48 hrs by dual-glo luciferase reporter gene assay; format: cell-based
Method in brief: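 Renilla reporter pRL-CMV-UTR carries the 192-nt KRAS 5′-UTR inserted downstream of the CMV promoter. Panc-1 cells were pretreated 6 h (0–1.6 μM), then cotransfected (10 ng) with 200 ng Firefly plasmid under a G4-mutated HRAS promoter. Dual-Glo was read after 48 h, expressed as Renilla/Firefly T/C × 100.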

| Drug uptake [2] | pKd [5] | pKd [7] | Selectivity ratio [8] | Selectivity ratio [9] | pKd [10] | pIC50 (PANC-1 [11]) | ΔTm (Homo sapiens [12]) [°C] | ΔTm (Homo sapiens [14]) [°C] | pKd [15] | Selectivity ratio [16] | pKd [17] | ΔTm (Homo sapiens [18]) [°C] | Drug uptake [19] | Compound | Activity (PANC-1 [1]) | Activity (PANC-1 [3]) | Activity (PANC-1 [4]) [%] | inhibition (Homo sapiens [6]) | Activity (Homo sapiens [13]) [%] | also measured |
| --- | --- | --- | --- | --- | --- | --- | --- | --- | --- | --- | --- | --- | --- | --- | --- | --- | --- | --- | --- | --- |
| Active |  |  |  |  |  |  |  |  |  |  |  |  |  | N=C(N)NCCNc1c2c(c(NCCNC(=N)N)c3occc13)C(=O)c1ccccc1C2=O | inactive | inactive |  |  |  |  |
|  | 6.53 | 7.08 | 2 to 6 | 2 to 6 | 6.56 | 6.05 | < 20 | < 20 | 7.04 | 2 to 6 | 6.32 | < 20 | Active | NCCNc1c2c(c(NCCN)c3sccc13)C(=O)c1ccccc1C2=O | inactive | Active | 20.6 | Dose-dependent effect | < 10 |  |
| Active | 6.60 | 7.02 | 2 to 6 | 2 to 6 | 6.20 | 6.59 | < 32 | < 32 | 7.12 | 2 to 6 | 6.29 | < 32 | Active | NCCNc1c2c(c(NCCN)c3occc13)C(=O)c1ccccc1C2=O | 50% | Active | 32.5 | Dose-dependent effect | < 10 | inhibition (Homo sapiens [20]): Dose-dependent effect; inhibition (INH) (PANC-1 [21]): 80%; inhibition (Cytomegalovirus): inactive; Activity (Homo sapiens [22]): Active; inhibition (Homo sapiens [23]): Dose-dependent effect |
|  |  |  |  |  |  |  |  |  |  |  |  |  |  | N=C(N)NCCNc1c2c(c(NCCNC(=N)N)c3sccc13)C(=O)c1ccccc1C2=O | inactive | inactive |  |  |  |  |

— ChEMBL document CHEMBL4052820, “RNA G-Quadruplexes in Kirsten Ras (KRAS) Oncogene as Targets for Small Molecules Inhibiting Translation” (J Med Chem, 2017)
